The assay concerns the target plasma kallikrein (pKal) (Homo sapiens, UniProt P03952). In words: cell-free fluorogenic substrate enzyme activity assay with recombinant pKal. Type of assay: biochemical. Summed up: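 Human recombinant plasma kallikrein was dissolved in deionized water and used with its protein-specific fluorogenic substrate under cell-free conditions. Test compound, at concentrations up to 3000 µg/mL, was incubated with substrate solution for 30 min at 37 °C. Fluorescence was read on a microplate reader. Autofluorescence was subtracted, and relative fluorescence units were normalized to blank samples.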

Sequence of plasma kallikrein (pKal) (P03952 20-390): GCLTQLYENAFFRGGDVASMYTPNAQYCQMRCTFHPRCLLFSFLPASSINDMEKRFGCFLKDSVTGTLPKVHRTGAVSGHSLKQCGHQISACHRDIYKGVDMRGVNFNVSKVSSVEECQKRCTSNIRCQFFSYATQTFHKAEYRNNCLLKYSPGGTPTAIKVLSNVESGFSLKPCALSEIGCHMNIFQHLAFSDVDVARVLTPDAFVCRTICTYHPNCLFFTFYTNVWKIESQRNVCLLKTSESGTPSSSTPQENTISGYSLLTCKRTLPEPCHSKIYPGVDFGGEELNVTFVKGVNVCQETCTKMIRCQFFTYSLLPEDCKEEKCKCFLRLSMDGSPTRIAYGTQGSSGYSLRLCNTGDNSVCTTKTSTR
Sequence of plasma kallikrein (pKal) (P03952 391-638): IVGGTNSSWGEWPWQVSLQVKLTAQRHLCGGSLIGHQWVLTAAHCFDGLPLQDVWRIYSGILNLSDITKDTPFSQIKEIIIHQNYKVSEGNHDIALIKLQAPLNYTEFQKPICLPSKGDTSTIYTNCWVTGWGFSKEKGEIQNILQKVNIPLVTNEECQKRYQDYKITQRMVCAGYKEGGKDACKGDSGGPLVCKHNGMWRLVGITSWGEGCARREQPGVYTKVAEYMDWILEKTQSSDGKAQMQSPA

Take `C[C@@H]1O[C@@H](O[C@@H]2[C@@H](O)[C@H](OCCc3ccc(O)c(O)c3)O[C@H](CO)[C@H]2OC(=O)/C=C/c2ccc(O)c(O)c2)[C@H](O)[C@H](O)[C@H]1O` [acteoside]: the 50% inhibitory concentration (IC50) – broadly, the midpoint of a concentration-inhibition curve – is 313 µM.

For the origin of these results see publication PMC12222688 (Scientific Reports, 2025).
